Measurements as given in ChEMBL document CHEMBL1137648, “Synergistic efficacy of the combination of ST-246 with CMX001 against orthopoxviruses” (Antimicrob Agents Chemother, 2007).

Assays:
[1] = system: Vaccinia virus; assay: Antiviral activity against Vaccinia virus Copenhagen in HFF cells assessed as reduction plaque formation after 3 days; format: functional, organism-based; details: Orthopoxvirus vaccinia, 72 h
[2] = system: Vaccinia virus; assay: Antiviral activity against Vaccinia virus WR in HFF cells assessed as reduction plaque formation after 3 days; format: functional, organism-based; details: Orthopoxvirus vaccinia, 72 h
[3] = system: Cowpox virus; assay: Antiviral activity against Cowpox virus Brighton in HFF cells assessed as reduction plaque formation after 3 days; format: functional, organism-based, Cowpox virus (Brighton Red); details: 72 h
[4] = Cytotoxicity against HFF cells after 7 days by neutral red assay; format: cell-based; details: human
Method in brief: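 Confluent non-dividing HFF cells (2.5 x 10^4 cells/well) were exposed to a drug concentration series for 7 days at 37°C. Monolayers were then neutral red-stained, and the CC50 is the concentration cytotoxic to 50% of uninfected cells. Values are the mean of ≥2 assays ± standard deviation.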

[5] = Selectivity index, ratio CC50 for HFF cells to EC50 for Vaccinia virus Copenhagen; format: toxicity, cell-based; details: human, read-out: Ratio CC50/EC50
[6] = Selectivity index, ratio CC50 for HFF cells to EC50 for Vaccinia virus WR; format: toxicity, cell-based; details: human, read-out: Ratio CC50/EC50
[7] = Selectivity index, ratio CC50 for HFF cells to EC50 for Cowpox virus Brighton; format: toxicity, cell-based; details: human, read-out: Ratio CC50/EC50
[8] = system: Cowpox virus; assay: Antiviral activity against Cowpox virus Brighton infected BALB/c mouse assessed as virus-induced mortality at 15 mg/kg, ip once daily for 5 days; format: functional, Cowpox virus (Brighton Red); details: route intraperitoneal
[9] = system: Cowpox virus; assay: Antiviral activity against Cowpox virus Brighton infected BALB/c mouse assessed as virus-induced mortality at 15 mg/kg, ip treated for 5 days after 3 days of viral inoculation; format: functional, Cowpox virus (Brighton Red); details: route intraperitoneal
[10] = system: Cowpox virus; assay: Antiviral activity against Cowpox virus Brighton infected BALB/c mouse assessed as virus-induced mortality at 15 mg/kg, ip treated for 5 days after 6 days of viral inoculation; format: functional, Cowpox virus (Brighton Red); details: route intraperitoneal
[11] = system: Cowpox virus; assay: Antiviral activity against Cowpox virus Brighton infected BALB/c mouse assessed as virus-induced mean day of death at 15 mg/kg, ip treated for 5 days after 6 days of viral inoculation; format: functional, Cowpox virus (Brighton Red); details: route intraperitoneal
[12] = system: Cowpox virus; assay: Antiviral activity against Cowpox virus Brighton infected BALB/c mouse assessed as virus-induced mortality at 25 mg/kg, ip treated for 5 days after 6 days of viral inoculation; format: functional, Cowpox virus (Brighton Red); details: route intraperitoneal
[13] = system: Cowpox virus; assay: Antiviral activity against Cowpox virus Brighton infected BALB/c mouse assessed as virus-induced mortality at 5 mg/kg, ip treated for 5 days after 6 days of viral inoculation; format: functional, Cowpox virus (Brighton Red); details: route intraperitoneal
[14] = system: Cowpox virus; assay: Antiviral activity against Cowpox virus Brighton infected BALB/c mouse assessed as virus-induced mean day of death at 25 mg/kg, ip treated for 5 days after 6 days of viral inoculation; format: functional, Cowpox virus (Brighton Red); details: route intraperitoneal
[15] = system: Cowpox virus; assay: Antiviral activity against Cowpox virus Brighton infected BALB/c mouse assessed as virus-induced mean day of death at 5 mg/kg, ip treated for 5 days after 6 days of viral inoculation; format: functional, Cowpox virus (Brighton Red); details: route intraperitoneal
[16] = system: Cowpox virus; assay: Antiviral activity against Cowpox virus Brighton infected BALB/c mouse assessed as virus-induced mean day of death at 1 mg/kg, po treated for 5 days after 6 days of viral inoculation; format: functional, Cowpox virus (Brighton Red)
[17] = system: Cowpox virus; assay: Antiviral activity against Cowpox virus Brighton in HFF cells assessed as inhibition of viral replication after 7 days; format: functional, organism-based, Cowpox virus (Brighton Red); details: 168 h
[18] = system: Ectromelia virus Moscow; assay: Antiviral activity against Ectromelia virus Moscow in HFF cells assessed as inhibition of viral replication after 7 days; format: functional, organism-based; details: 168 h
[19] = system: Cowpox virus; assay: Antiviral activity against Cowpox virus Brighton infected BALB/c mouse assessed as virus-induced mortality at 10 mg/kg, po treated for 5 days after 1 day of viral inoculation; format: functional, Cowpox virus (Brighton Red)
[20] = system: Cowpox virus; assay: Antiviral activity against Cowpox virus Brighton infected BALB/c mouse assessed as virus-induced mortality at 3 mg/kg, po treated for 5 days after 1 day of viral inoculation; format: functional, Cowpox virus (Brighton Red)
[21] = system: Cowpox virus; assay: Antiviral activity against Cowpox virus Brighton infected BALB/c mouse assessed as virus-induced mortality at 1 mg/kg, po treated for 5 days after 1 day of viral inoculation; format: functional, Cowpox virus (Brighton Red)
[22] = system: Cowpox virus; assay: Antiviral activity against Cowpox virus Brighton infected BALB/c mouse assessed as virus-induced mean day of death at 10 mg/kg, po treated for 5 days after 1 day of viral inoculation; format: functional, Cowpox virus (Brighton Red)
[23] = system: Cowpox virus; assay: Antiviral activity against Cowpox virus Brighton infected BALB/c mouse assessed as virus-induced mean day of death at 3 mg/kg, po treated for 5 days after 1 day of viral inoculation; format: functional, Cowpox virus (Brighton Red)
[24] = system: Cowpox virus; assay: Antiviral activity against Cowpox virus Brighton infected BALB/c mouse assessed as virus-induced mean day of death at 1 mg/kg, po treated for 5 days after 1 day of viral inoculation; format: functional, Cowpox virus (Brighton Red)
[25] = system: Cowpox virus; assay: Antiviral activity against Cowpox virus Brighton infected BALB/c mouse assessed as virus-induced mortality at 10 mg/kg, po treated for 5 days after 3 days of viral inoculation; format: functional, Cowpox virus (Brighton Red)
[26] = system: Cowpox virus; assay: Antiviral activity against Cowpox virus Brighton infected BALB/c mouse assessed as virus-induced mortality at 3 mg/kg, po treated for 5 days after 3 days of viral inoculation; format: functional, Cowpox virus (Brighton Red)
[27] = system: Cowpox virus; assay: Antiviral activity against Cowpox virus Brighton infected BALB/c mouse assessed as virus-induced mortality at 1 mg/kg, po treated for 5 days after 3 days of viral inoculation; format: functional, Cowpox virus (Brighton Red)
[28] = system: Cowpox virus; assay: Antiviral activity against Cowpox virus Brighton infected BALB/c mouse assessed as virus-induced mean day of death at 10 mg/kg, po treated for 5 days after 3 days of viral inoculation; format: functional, Cowpox virus (Brighton Red)
[29] = system: Cowpox virus; assay: Antiviral activity against Cowpox virus Brighton infected BALB/c mouse assessed as virus-induced mean day of death at 3 mg/kg, po treated for 5 days after 3 days of viral inoculation; format: functional, Cowpox virus (Brighton Red)
[30] = system: Cowpox virus; assay: Antiviral activity against Cowpox virus Brighton infected BALB/c mouse assessed as virus-induced mean day of death at 1 mg/kg, po treated for 5 days after 3 days of viral inoculation; format: functional, Cowpox virus (Brighton Red)
[31] = system: Cowpox virus; assay: Antiviral activity against Cowpox virus Brighton infected BALB/c mouse assessed as virus-induced mortality at 10 mg/kg, po treated for 5 days after 6 days of viral inoculation; format: functional, Cowpox virus (Brighton Red)
[32] = system: Cowpox virus; assay: Antiviral activity against Cowpox virus Brighton infected BALB/c mouse assessed as virus-induced mortality at 3 mg/kg, po treated for 5 days after 6 days of viral inoculation; format: functional, Cowpox virus (Brighton Red)
[33] = system: Cowpox virus; assay: Antiviral activity against Cowpox virus Brighton infected BALB/c mouse assessed as virus-induced mortality at 1 mg/kg, po treated for 5 days after 6 days of viral inoculation; format: functional, Cowpox virus (Brighton Red)
[34] = system: Cowpox virus; assay: Antiviral activity against Cowpox virus Brighton infected BALB/c mouse assessed as virus-induced mean day of death at 10 mg/kg, po treated for 5 days after 6 days of viral inoculation; format: functional, Cowpox virus (Brighton Red)
[35] = system: Cowpox virus; assay: Antiviral activity against Cowpox virus Brighton infected BALB/c mouse assessed as virus-induced mean day of death at 3 mg/kg, po treated for 5 days after 6 days of viral inoculation; format: functional, Cowpox virus (Brighton Red)
[36] = system: Monkeypox virus; assay: Antiviral activity against Monkeypox virus in HFF cells assessed as inhibition of viral replication after 7 days; format: functional, organism-based; details: 168 h
[37] = system: Camelpox virus; assay: Antiviral activity against Camelpox virus in HFF cells assessed as inhibition of viral replication after 7 days; format: functional, organism-based; details: 168 h
[38] = system: Vaccinia virus; assay: microbe, parasite or virus in culture; details: Orthopoxvirus vaccinia, Copenhagen, HFF, 168 h
[39] = system: Variola virus; assay: microbe, parasite or virus in culture; details: HFF, 168 h
[40] = system: Cowpox virus; assay: Antiviral activity against Cowpox virus Brighton infected BALB/c mouse assessed as virus-induced mean day of death at 0.3 mg/kg, po treated for 5 days after 6 days of viral inoculation; format: functional, Cowpox virus (Brighton Red)
[41] = system: Cowpox virus; assay: Antiviral activity against Cowpox virus Brighton infected BALB/c mouse assessed as virus-induced mortality at 0.3 mg/kg, po treated for 5 days after 1 day of viral inoculation; format: functional, Cowpox virus (Brighton Red)
[42] = system: Cowpox virus; assay: Antiviral activity against Cowpox virus Brighton infected BALB/c mouse assessed as virus-induced mean day of death at 0.3 mg/kg, po treated for 5 days after 1 day of viral inoculation; format: functional, Cowpox virus (Brighton Red)
[43] = system: Cowpox virus; assay: Antiviral activity against Cowpox virus Brighton infected BALB/c mouse assessed as virus-induced mortality at 0.3 mg/kg, po treated for 5 days after 3 days of viral inoculation; format: functional, Cowpox virus (Brighton Red)
[44] = system: Cowpox virus; assay: Antiviral activity against Cowpox virus Brighton infected BALB/c mouse assessed as virus-induced mean day of death at 0.3 mg/kg, po treated for 5 days after 3 days of viral inoculation; format: functional, Cowpox virus (Brighton Red)
[45] = system: Cowpox virus; assay: Antiviral activity against Cowpox virus Brighton infected BALB/c mouse assessed as virus-induced mortality at 0.3 mg/kg, po treated for 5 days after 6 days of viral inoculation; format: functional, Cowpox virus (Brighton Red)

Compound | EC50 [1] [nM] | EC50 [2] [nM] | EC50 [3] [nM] | CC50 at 168 h [4] [nM] | selectivity ratio [5] | selectivity ratio [6] | selectivity ratio [7] | Activity [16] [days] | Activity [20] [%] | Activity [21] [%] | Activity [24] [days] | Activity [26] [%] | Activity [27] [%] | Activity [29] [days] | Activity [30] [days] | Activity [32] [%] | Activity [33] [%] | Activity [35] [days] | also measured
Nc1ccn(C[C@@H](CO)OCP(=O)(O)O)c(=O)n1.O.O [CIDOFOVIR] | 29200 | 33000 | 41100 | > 317000 | > 10.9 | ≥ 9.6 | > 7.7 |  |  |  |  |  |  |  |  |  |  |  | Activity [8]: 0%; Activity [9]: 0%; Activity [10]: 60%; Activity [11]: 12.8 days; Activity [12]: 80%; Activity [13]: 93%; Activity [14]: 11.5 days; Activity [15]: 11.2 days
O=C(NN1C(=O)[C@@H]2[C@@H]3C=C[C@@H]([C@H]4C[C@@H]34)[C@@H]2C1=O)c1ccc(C(F)(F)F)cc1 [TECOVIRIMAT] | 50 | 100 | 480 | > 100000 | > 2000 | > 1000 | > 208 | 9.5 | 20 | 100 | 9.4 | 33 | 100 | 15.2 | 14.4 | 80 | 100 | 13.5 | EC50 [17]: ≤ 70 nM; EC50 [18]: ≤ 70 nM; Activity [19]: 73%; Activity [22]: 13.2 days; Activity [23]: 11.3 days; Activity [25]: 13%; Activity [28]: 15.5 days; Activity [31]: 100%; Activity [34]: 13.5 days; EC50 [36]: ≤ 70 nM; EC50 [37]: ≤ 70 nM; EC50 [38]: ≤ 70 nM; EC50 [39]: ≤ 70 nM
CCCCCCCCCCCCCCCCOCCCOP(=O)(O)CO[C@H](CO)Cn1ccc(N)nc1=O [BRINCIDOFOVIR] | 140 | 130 | 240 | 42000 | 300 | 323 | 175 | 9.9 | 0 | 20 | 13.7 | 27 | 100 | 16.3 | 12 | 100 | 100 | 9.9 | Activity [40]: 10 days; Activity [41]: 73%; Activity [42]: 11.7 days; Activity [43]: 87%; Activity [44]: 12.8 days; Activity [45]: 100%
